Reference: ChEMBL document CHEMBL1125737, “Synthesis and anti-HIV activities of low molecular weight aurintricarboxylic acid fragments and related compounds” (J Med Chem, 1991)
In brackets after ≈: the same amount, converted by molar mass.

Assays:
HuT78 [1] = experiment: Inhibitory concentration that reduced the number of gaint cells by 50% between HIV-1 infected HUT-78 cells and uninfected MOLT-4 cells; type: functional, cell-based; conditions: Homo sapiens
Method in brief: (§1)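 MOLT-4 cells were cocultured with an equal number of HUT-78/HTLV-IIIB or HUT-78/LAV-2ROD cells at various compound concentrations for 24 h. Giant cells were counted microscopically and analysed by laser flow cytometry. The value is the concentration reducing giant cell number by 50%, as the mean of at least three experiments.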

HuT78 [2] = experiment: Inhibitory concentration that reduced the number of gaint cells by 50% between HIV-2 infected HUT-78 cells and uninfected MOLT-4 cells; type: functional, cell-based; conditions: Homo sapiens; method in brief: as §1
[3] = test system: Human immunodeficiency virus 1; experiment: Inhibitory concentration for cytopathicity of HIV-1 (HTLV-IIIB) in CEM cells; type: functional, organism-based; conditions: Human immunodeficiency virus 1, CCRF-CEM
Method in brief: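 HIV-1 (HTLV-IIIB)-infected CEM cells were treated with the compounds. Cell viability was determined by a tetrazolium (XTT) assay. The 50% inhibitory concentration for cytopathicity is the mean of at least three experiments.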

[4] = test system: Human immunodeficiency virus 1; experiment: Inhibitory concentration for cytopathicity of HIV-1 (HTLV-IIIB) in MT-4 cells; type: functional, organism-based; conditions: Human immunodeficiency virus 1, MT4
[5] = test system: Human immunodeficiency virus 2; experiment: Inhibitory concentration for cytopathicity of HIV-2 (LAV-2ROD) in MT-4 cells; type: functional, organism-based; conditions: Human immunodeficiency virus 2, MT4
[6] = 50% cytotoxic concentrations for mock-infected MT-4 cells; type: cell-based, MT4; conditions: human
Method in brief: (§2)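 Mock-infected MT-4 cells were exposed to the compounds. Viability was read by a tetrazolium (MTT) colorimetric method in 96-well microtrays. The value is the concentration that is 50% cytotoxic, given as the mean of at least three experiments.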

[7] = 50% cytotoxic concentrations for mock-infected MT-4 cells.; type: cell-based, MT4; conditions: human; method in brief: as §2
HuT78 [8] = experiment: Inhibitory concentration that reduced the number of gaint cells by 50% between HIV-1 infected HUT-78 cells and uninfected MOLT-4 cells.; type: functional, cell-based; conditions: Homo sapiens; method in brief: as §1
HuT78 [9] = experiment: Inhibitory concentration that reduced the number of gaint cells by 50% between HIV-2 infected HUT-78 cells and uninfected MOLT-4 cells.; type: functional, cell-based; conditions: Homo sapiens; method in brief: as §1

Compound | IC50 (HuT78 [1]) [µg/mL] | IC50 (HuT78 [2]) [µg/mL] | IC50 [3] [µg/mL] | IC50 [4] [µg/mL] | IC50 [5] [µg/mL] | CC50 [6] [µg/mL] | CC50 [7] [µg/mL] | IC50 (HuT78 [8]) [µg/mL] | IC50 (HuT78 [9]) [µg/mL]
O=C(O)c1cc(C(c2ccc(O)c(C(=O)O)c2)c2ccc(O)c(C(=O)O)c2)ccc1O | > 100 | 15 (≈ 35.3 µM) | 32.5 (≈ 76.6 µM) | > 100 | 13 (≈ 30.6 µM) | 256 (≈ 603 µM) | – | – | –
Cc1cc(Cc2cc(C)c(O)c(C(=O)O)c2)cc(C(=O)O)c1O | – | – | 55.5 (≈ 175 µM) | > 100 | > 100 | > 100 | – | – | –
Cc1cc(C(c2cc(C)c(O)c(C(=O)O)c2)c2cc(C)c(O)c(C(=O)O)c2)cc(C(=O)O)c1O | > 20 | > 20 | > 186 | 80 (≈ 172 µM) | 67 (≈ 144 µM) | 82 (≈ 176 µM) | – | – | –
O=C(O)c1cc(Cc2cc(Br)c(O)c(C(=O)O)c2)cc(Br)c1O | – | – | – | > 100 | > 100 | – | > 100 | – | –
COC(=O)c1cc(C(c2ccc(O)c(C(=O)OC)c2)c2ccc(O)c(C(=O)OC)c2)ccc1O | > 100 | > 100 | > 78 | > 100 | > 100 | 52 (≈ 111 µM) | – | – | –
O=C(O)c1cc(Cc2cc(C(=O)O)c(O)c3ccccc23)c2ccccc2c1O | – | – | 20 (≈ 51.5 µM) | 75 (≈ 193 µM) | 79 (≈ 203 µM) | – | 73 (≈ 188 µM) | > 20 | > 20
O=C(O)c1cccc(Cc2cccc(C(=O)O)c2O)c1O | – | – | > 125 | > 100 | > 100 | – | > 100 | – | –
O=C(O)c1cc(Cc2ccc(O)c(C(=O)O)c2)ccc1O | – | – | > 276 | > 100 | > 100 | – | > 100 | – | –
O=C(O)c1cc(Cc2cc(Cl)c(O)c(C(=O)O)c2)cc(Cl)c1O | – | – | 117 (≈ 328 µM) | > 100 | > 100 | – | > 100 | – | –
Cc1cc(C(O)(c2cc(C)c(O)c(C(=O)O)c2)c2cc(C)c(O)c(C(=O)O)c2)cc(C(=O)O)c1O | – | – | > 205 | > 100 | > 100 | > 100 | – | – | –
COC(=O)c1cc(C(c2cc(C)c(O)c(C(=O)OC)c2)c2cc(C)c(O)c(C(=O)OC)c2)cc(C)c1O | – | – | – | > 100 | > 100 | > 100 | – | – | –
O=C(O)c1cc(Br)cc(Cc2cc(Br)cc(C(=O)O)c2O)c1O | – | – | 72.1 (≈ 162 µM) | > 100 | > 100 | – | > 100 | – | –
O=S(=O)([O-])c1cc(Cl)cc(Cc2cc(Cl)cc(S(=O)(=O)[O-])c2O)c1O.[Na+].[Na+] | > 100 | > 100 | 123 | > 100 | > 100 | > 100 | – | – | –
COC(=O)c1cc(C(O)(c2ccc(O)c(C(=O)OC)c2)c2ccc(O)c(C(=O)OC)c2)ccc1O | > 100 | > 100 | > 78 | > 100 | > 100 | 66 (≈ 137 µM) | – | – | –
O=C(O)c1cc(C(O)(c2ccc(O)c(C(=O)O)c2)c2ccc(O)c(C(=O)O)c2)ccc1O | > 100 | 15 (≈ 34.1 µM) | 50.4 (≈ 114 µM) | > 100 | 15 (≈ 34.1 µM) | 248 (≈ 563 µM) | – | – | –
O=C(O)C1=CC(=C(c2ccc(O)c(C(=O)O)c2)c2ccc(O)c(C(=O)O)c2)C=CC1=O [AURINTRICARBOXYLIC ACID] | – | 4 (≈ 9.47 µM) | 2.1 (≈ 4.97 µM) | 1.1 (≈ 2.6 µM) | 0.85 (≈ 2.01 µM) | 280 (≈ 663 µM) | – | – | –
CC1=C/C(=C(/c2cc(C)c(O)c(C(=O)[O-])c2)c2c(Cl)ccc(S(=O)(=O)[O-])c2Cl)C=C(C(=O)[O-])C1=O.[Na+].[Na+].[Na+] [CHROME AZUROL S] | – | – | 50.2 | – | – | – | – | – | –
